In ChEMBL document CHEMBL3352177, “C-glycoside mimetics inhibit glioma stem cell proliferation, migration, and invasion” (J Med Chem, 2014):

Key:
A-431 = assay: Antiproliferative activity against human A431 cells after 48 to 72 hrs by MTT assay; type: functional, cell-based
How it was run: (§1)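 MTT assay read 48 and 72 h after compound addition. Cell lines grown in DMEM with 10% heat-inactivated FCS, 2 mM L-glutamine, 1 mM sodium pyruvate; GBM stem cells grown as nonadherent neurospheres. IC50 by Hill equation fit; ≥3 independent experiments, each point repeated six times.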

[1] = Antiproliferative activity against human Caco2 cells after 48 to 72 hrs by MTT assay; type: functional, cell-based; settings: Caco-2; how it was run: as §1
MDA-MB-231 = assay: Antiproliferative activity against human MDA-MB-231 cells after 48 to 72 hrs by MTT assay; type: functional, cell-based; how it was run: as §1
MDA-MB-435 = assay: Antiproliferative activity against human MDA-MB-435 cells after 48 to 72 hrs by MTT assay; type: functional, cell-based; how it was run: as §1
[2] = Antiproliferative activity against human HuH7 cells after 48 to 72 hrs by MTT assay; type: functional, cell-based; settings: Huh-7; how it was run: as §1
[3] = Antiproliferative activity against mouse B16F10 cells after 48 to 72 hrs by MTT assay; type: functional, cell-based; settings: B16-F10; how it was run: as §1
DU-145 = assay: Antiproliferative activity against human DU145 cells after 48 to 72 hrs by MTT assay; type: functional, cell-based; how it was run: as §1
C6 [4] = assay: Antiproliferative activity against rat C6 cells after 48 to 72 hrs by MTT assay; type: functional, cell-based; how it was run: as §1
SNB-75 [5] = assay: Antiproliferative activity against human SNB75 cells after 48 to 72 hrs by MTT assay; type: functional, cell-based; how it was run: as §1
[6] = Antiproliferative activity against human Gli7 cells after 48 to 72 hrs by MTT assay; type: functional, cell-based; how it was run: as §1
[7] = Antiproliferative activity against human Gli4F11 cells after 48 to 72 hrs by MTT assay
[8] = Antimigratory activity against human Gli4 cells on matrix containing vitronectin after 24 hrs by 2-D migration assay; type: functional, cell-based
How it was run: (§2)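 Boyden chamber 2D migration toward serum over 24 h on fibronectin, vitronectin or laminin matrix. Cells in DMEM with 0.1% BSA in the upper compartment with or without compound; 10% FCS medium below. Gli4/Gli7 taken from neurosphere cultures. Migrated cells methanol-fixed, crystal violet stained, counted at ×200. Ki from Hill equation fit; ≥3 independent experiments, each point in quadruplicate.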

[9] = Antimigratory activity against human Gli4 cells on matrix containing fibronectin after 24 hrs by 2-D migration assay; type: functional, cell-based; how it was run: as §2
[10] = Antimigratory activity against human Gli7 cells on matrix containing fibronectin after 24 hrs by 2-D migration assay; type: functional, cell-based; how it was run: as §2
SNB-75 [11] = assay: Antimigratory activity against human SNB75 cells on matrix containing fibronectin after 24 hrs by 2-D migration assay; type: functional, cell-based; how it was run: as §2
C6 [12] = assay: Antimigratory activity against rat C6 cells on matrix containing fibronectin after 24 hrs by 2-D migration assay; type: functional, cell-based; how it was run: as §2
[13] = Antimigratory activity against human Gli7 cells on matrix containing vitronectin after 24 hrs by 2-D migration assay; type: functional, cell-based; how it was run: as §2
SNB-75 [14] = assay: Antimigratory activity against human SNB75 cells on matrix containing vitronectin after 24 hrs by 2-D migration assay; type: functional, cell-based; how it was run: as §2
C6 [15] = assay: Antimigratory activity against rat C6 cells on matrix containing vitronectin after 24 hrs by 2-D migration assay; type: functional, cell-based; how it was run: as §2
[16] = Antimigratory activity against human Gli4 cells on matrix containing laminin after 24 hrs by 2-D migration assay; type: functional, cell-based; how it was run: as §2
[17] = Antimigratory activity against human Gli7 cells on matrix containing laminin after 24 hrs by 2-D migration assay; type: functional, cell-based; how it was run: as §2
SNB-75 [18] = assay: Antimigratory activity against human SNB75 cells on matrix containing laminin after 24 hrs by 2-D migration assay; type: functional, cell-based; how it was run: as §2
C6 [19] = assay: Antimigratory activity against rat C6 cells on matrix containing laminin after 24 hrs by 2-D migration assay; type: functional, cell-based; how it was run: as §2

Compound	IC50 (A-431) [µM]	IC50 (MDA-MB-231) [µM]	IC50 (MDA-MB-435) [µM]	IC50 (DU-145) [µM]	IC50 [1] [µM]	IC50 [2] [µM]	IC50 [3] [µM]	IC50 (C6 [4]) [µM]	IC50 (SNB-75 [5]) [µM]	IC50 [6] [µM]	IC50 [7] [µM]	further results
CC[P@@]1(=O)O[C@H]([C@H]2COC(C)(C)O2)[C@@H]2OC(C)(C)O[C@@H]2[C@@H]1O	> 100	> 100	> 100	> 100	> 100	> 100	> 100	8.66	4.92	2.5	3.8	Ki [8]: 0.194 µM; Ki [9]: 0.1 µM; Ki [10]: 0.064 µM; Ki (SNB-75 [11]): 0.019 µM; Ki (C6 [12]): 0.027 µM; Ki [13]: 0.438 µM; Ki (SNB-75 [14]): 0.066 µM; Ki (C6 [15]): 0.047 µM; Ki [16]: 0.239 µM; Ki [17]: 1.05 µM; Ki (SNB-75 [18]): 0.027 µM; Ki (C6 [19]): 0.025 µM
CC(=O)O[C@H]1[C@H]2OC(C)(C)O[C@H]2[C@@H]([C@H]2COC(C)(C)O2)O[P@]1(=O)c1ccccc1	> 100	> 100	> 100	> 100	> 100	> 100	> 100	10.2	1.37	3.62	8.76	
CC1(C)O[C@H]2[C@@H]([C@H]3COC(C)(C)O3)O[P@](=O)(c3ccccc3)[C@@H](OC(=O)c3ccccc3)[C@H]2O1	4.35	1.16	0.66	> 100	> 100	> 100	13.5	8.51	9.54	1.93	3.22	
CC1(C)O[C@H]2[C@@H]([C@H]3COC(C)(C)O3)O[P@](=O)(c3ccccc3)[C@@H](OS(C)(=O)=O)[C@H]2O1	4.85	3.45	1.96	> 100	> 100	24	2.08	1.11	6.28	2.71	6.81	
Cc1ccc(S(=O)(=O)O[C@H]2[C@H]3OC(C)(C)O[C@H]3[C@@H]([C@H]3COC(C)(C)O3)O[P@]2(=O)c2ccccc2)cc1	4.44	2.66	4.02	> 100	> 100	> 100	1.64	6.99	9.42	2.8	5.41	
CC1(C)O[C@H]2[C@@H]([C@H]3COC(C)(C)O3)O[P@](=O)(c3ccccc3)[C@@H](Oc3ccc([N+](=O)[O-])c([N+](=O)[O-])c3)[C@H]2O1	0.84	6.35	2.66	> 100	> 100	23.8	2.59	9.44	6.99	1.93	2.87	
CC1(C)O[C@H]2[C@@H]([C@H]3COC(C)(C)O3)O[P@](=O)(c3ccccc3)[C@@H](Oc3ccc(N)cc3)[C@H]2O1	> 100	4.82	3.36	> 100	> 100	23.6	4.69	9.35	6.23	1.77	2.98	
Cc1ccc(N[C@@H]2[C@H]3OC(C)(C)O[C@H]3[C@@H]([C@H]3COC(C)(C)O3)O[P@@]2(=O)c2ccccc2)cc1	4.67	3.72	2.65	> 100	> 100	23.6	2.02	5.5	5.37	2.8	5.55	
CC1(C)O[C@@H]2[C@H](O1)[C@@H](NCc1ccccc1)[P@](=O)(c1ccccc1)O[C@@H]2[C@H]1COC(C)(C)O1	4.7	4.17	3.99	> 100	> 100	23.8	2.05	14.8	5.16	4.62	2.79	
CC1(C)O[C@@H]2[C@H](O1)[C@@H](N)[P@](=O)(c1ccccc1)O[C@@H]2[C@H]1COC(C)(C)O1	> 100	4.15	1.16	> 100	> 100	16.3	1.02	24.4	2.96	1.29	1.37	

More lines, in order of falling IC50 (A-431), values ahead:

IC50 (A-431) [µM]	IC50 (MDA-MB-231) [µM]	IC50 (MDA-MB-435) [µM]	IC50 (DU-145) [µM]	Compound	IC50 [1] [µM]	IC50 [2] [µM]	IC50 [3] [µM]	IC50 (C6 [4]) [µM]	IC50 (SNB-75 [5]) [µM]	IC50 [6] [µM]	IC50 [7] [µM]	further results
2.02	> 100	> 100	> 100	CC1(C)O[C@H]2[C@@H]([C@H]3COC(C)(C)O3)O[P@](=O)(c3ccccc3)[C@@H](Oc3ccc([N+](=O)[O-])cc3)[C@H]2O1	> 100	> 100	> 100	31.4	3.11	2.07	3.91	
1.26	3.83	2.48	> 100	CC1(C)O[C@@H]2[C@H](O1)[C@@H](Nc1ccccc1)[P@](=O)(c1ccccc1)O[C@@H]2[C@H]1COC(C)(C)O1	> 100	24.2	1.96	10.3	9.99	1.82	2.68	
1.11	9.37	16.6	> 100	CC1(C)O[C@H]2[C@@H]([C@H]3COC(C)(C)O3)O[P@](=O)(c3ccccc3)[C@@H](O)[C@H]2O1	> 100	> 100	9.95	0.5	14.3	3.16	38.4	
0.98	6.08	11	> 100	CC1(C)O[C@H]2[C@@H]([C@H]3COC(C)(C)O3)O[P@@](=O)(c3ccccc3)[C@@H](O)[C@H]2O1	> 100	> 100	10.2	> 100	13.4	3.72	8.56	
0.77	5.6	11.6	> 100	CC1(C)O[C@@H]2[C@H](O1)[C@@H](O)[P@@](=O)(c1ccccc1)O[C@@H]2[C@H]1COC(C)(C)O1	> 100	> 100	10.4	> 100	16.1	5.81	11.4	
0.55	> 100	> 100	> 100	CCCC[P@@]1(=O)O[C@H]([C@H]2COC(C)(C)O2)[C@@H]2OC(C)(C)O[C@@H]2[C@@H]1O	> 100	> 100	> 100	8.62	6.21	2.88	6.12	
0.13	23.2	9.61	31.2	CC(=O)N[C@@H]1[C@H]2OC(C)(C)O[C@H]2[C@@H]([C@H]2COC(C)(C)O2)O[P@@]1(=O)c1ccccc1	36	21.9	14.9	0.65	0.65	0.5	0.54	
